This note sets out measurements from the RNAGym collection of RNA variant scans (doi:10.1126/science.aae0568).

This sample holds only a part of the variants without activity.

B1: tRNA (parent)
chain: GUUCCGUUGGCGUAAUGGUAACGCGUCUCCCUCCUAAGGAGAAGACUGCGGGUUCGAGUCCCGUACGGAACG

The variants in this series derive from B1. Description: yeast fitness relative to wild type (ratio to wild type); higher = fitter; tRNA-Arg(CCU), competitive growth, 37 C, YPD. The method, boiled down:
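A pool of Saccharomyces cerevisiae strains, each with a tRNA-Arg(CCU) gene variant at the native genomic locus, was competed in YPD at 37°C for 24 hours across six parallel replicates. The variants had been chemically synthesised at a 3% per-site mutation rate over 69 sites, and gene amplicons before and after competition were read by 100-nucleotide paired-end sequencing. Darwinian fitness relative to wild type rested on changes in genotype frequencies. Genotypes required ≥ 100 starting reads, and estimates < 0.5 were set to 0.5.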
For C5U U13C A15C, the yeast fitness was no more than 0.5.

Regarding U7A G9A U13A A70U, the yeast fitness is no more than 0.5.

For the variant C27G U32C, the yeast fitness is 0.935.

For the variant C4A G23C G56C U59A A65G, the yeast fitness was no more than 0.5.

Consider G12A C24U C34U G58C C62G G67A, for which the yeast fitness worked out at 0.542.

Regarding G52A U54C, the yeast fitness was found to be 0.589.

Consider G6C G12A U35A, for which the yeast fitness was 0.55.

Consider C4A G9A G44C G51A G58C U59A, for which the yeast fitness was no more than 0.5.

For the variant G41A A65U, the yeast fitness came to 0.722.

C4U G6A A36C C46U: the yeast fitness is no more than 0.5.

Turning to C22G A42U C62A, the yeast fitness was no more than 0.5.

C5U G44C G63C: the yeast fitness is 0.686.

Turning to C5G A36U U54C, the yeast fitness was no more than 0.5.

Regarding G12A C31U A70G, the yeast fitness was determined as 0.803.

As to C4G U7G G10C C24U C29A A45U C46G U47A G50A U64G, the yeast fitness is no more than 0.5.

Regarding G10A C30U, the yeast fitness amounted to 0.748.

With C30A C61U C62A A70G, the yeast fitness was no more than 0.5.

On to U26A A45G, for which the yeast fitness amounted to 0.882.

Consider C29G C33A C34A A57U, for which the yeast fitness stood at 0.54.

Regarding C11A C31G A70U, the yeast fitness was no more than 0.5.

Regarding C4U U7C G10A A14U C27G A36G, the yeast fitness came to 0.505.

Take C5U A14C C46G: the yeast fitness turned out to be 0.561.

For the variant U19A G51A, the yeast fitness stood at 0.768.

Turning to G18C G56C, the yeast fitness was 0.524.

Turning to G10A G51A C55G G67U G68C, the yeast fitness is no more than 0.5.

Regarding C4A C27U U28G C33G A36G C61G, the yeast fitness was no more than 0.5.

As for G9A A21U G39C, the yeast fitness was no more than 0.5.

For the variant C62A A69C, the yeast fitness was determined as 0.78.

Take C11A C61G A65C A70C: the yeast fitness is no more than 0.5.

For G18A A20U C29G A37U C55A C66U, the yeast fitness is no more than 0.5.

Take C4A A14G G18A G25C: the yeast fitness was no more than 0.5.

On to C22G C24U C29U C30G, for which the yeast fitness was 0.579.

Turning to G10A A21U A43U A45U G50C, the yeast fitness is no more than 0.5.

As to A14C A20U C31U G38C, the yeast fitness was no more than 0.5.

Turning to A42C A43C, the yeast fitness was 1.02.

Turning to C29U C34G G38C U54A A57C, the yeast fitness was no more than 0.5.

As for G10C C30U C31A, the yeast fitness was no more than 0.5.

On to A14U A36G A40G, for which the yeast fitness is no more than 0.5.

For the variant C11U C34G G38C C61U, the yeast fitness was no more than 0.5.

With A20C A57G, the yeast fitness was 0.757.

Regarding G17A A21G, the yeast fitness stood at 0.765.

For the variant G23A C33G U35G, the yeast fitness was no more than 0.5.

Regarding A21U C29A A36G G58A C66U, the yeast fitness is no more than 0.5.

Regarding C4A U19G, the yeast fitness was determined as 0.742.

For G9A C31U, the yeast fitness is 0.982.

For A15U U16C U35A G44A, the yeast fitness is no more than 0.5.

Consider C24U C31G, for which the yeast fitness came out at 0.845.

Consider U35G A43G U59A, for which the yeast fitness came out at 0.658.

For the variant U7G U8C C11G C34U G41A, the yeast fitness was 0.547.

As to C22U U47C C62U, the yeast fitness amounted to 0.667.

For the variant C11U A14C C27G C31U C49G G58C, the yeast fitness is no more than 0.5.

Consider A36U G38A A40G, for which the yeast fitness was no more than 0.5.

Consider A43U C62U A70C, for which the yeast fitness stood at 0.637.

Turning to C27G A43C C46U C60U, the yeast fitness amounted to 0.748.

With C27G C31A G56A, the yeast fitness is no more than 0.5.

As for C22G C49U G56A, the yeast fitness was 0.797.

G6C G9A G48C G51C U53A C66A: the yeast fitness was no more than 0.5.

For the variant C11U U16C, the yeast fitness was 1.02.

Take C33U A42U: the yeast fitness came out at 0.729.

Take G6A C27A A65G A70C: the yeast fitness is no more than 0.5.

Turning to C22U G23A C66G G67A, the yeast fitness is no more than 0.5.

On to C5A C31U U35C G50A, for which the yeast fitness was determined as 0.565.

Turning to U8A G12A A20C, the yeast fitness was no more than 0.5.

As for C33U A45C, the yeast fitness was 0.703.

A21C U35C A65G: the yeast fitness came out at 0.583.

With U28C A40G G51C A65U, the yeast fitness worked out at 0.545.

Turning to U16G U59C C60G, the yeast fitness is no more than 0.5.

Take A14U G17A G23A G63A: the yeast fitness is no more than 0.5.

In the case of C29A C31G G39A G48C, the yeast fitness is no more than 0.5.

For G25A G39A G52A, the yeast fitness is no more than 0.5.

Take C22U C66U: the yeast fitness was determined as 0.762.

Turning to U26G, the yeast fitness was determined as 0.971.

Consider C11G C30U U54A, for which the yeast fitness is no more than 0.5.

On to C4U C5G C34U U54A G67U, for which the yeast fitness was no more than 0.5.

Turning to A21G U26G G51C, the yeast fitness was no more than 0.5.

A21C C27A C33U A69C: the yeast fitness amounted to 0.625.

Turning to C22G C27U G68A, the yeast fitness came out at 0.623.

For the variant C5G G9A A65C, the yeast fitness amounted to 0.596.

On to U3C C60G G67C, for which the yeast fitness was no more than 0.5.

Take C5G C27U G51A C60G A70G: the yeast fitness was no more than 0.5.

For A15U C30G A36C C60A C61U, the yeast fitness is no more than 0.5.

Regarding C31G G44C A65G A69C, the yeast fitness was no more than 0.5.

Consider A20C C31G U47C G58C, for which the yeast fitness is no more than 0.5.

On to A36G G63A A69U, for which the yeast fitness amounted to 0.688.

Regarding U16G U26C C49G, the yeast fitness was no more than 0.5.

Regarding C27G A37G G52U C61U G67A, the yeast fitness was no more than 0.5.

Consider C30A C31U C33U A37C, for which the yeast fitness is no more than 0.5.

Turning to U7A C27G C33A A36G G58A C66U, the yeast fitness is no more than 0.5.

With G12C G18C G58C, the yeast fitness is no more than 0.5.

Take G23C U26A G50A A65C: the yeast fitness stood at 0.533.

For C5U C22A G25A, the yeast fitness turned out to be 0.781.

Turning to A14C C24G U26A A36G A40U A43U, the yeast fitness is no more than 0.5.

Take G25C A45G: the yeast fitness turned out to be 0.869.

In the case of G12A G18C C62U G63C A70C, the yeast fitness was no more than 0.5.

In the case of G44C A70G, the yeast fitness is 0.954.

With G9C A15C, the yeast fitness worked out at 0.609.

In the case of C49A G50U C62U, the yeast fitness is no more than 0.5.

Consider C4A G12A C34G C66U, for which the yeast fitness is no more than 0.5.

Consider C4A G9A U16A A40G C46U C62G A69U, for which the yeast fitness is no more than 0.5.

Take U26C C30G U64C: the yeast fitness was 0.703.

With C4A G6C, the yeast fitness was found to be 0.703.

On to G17A A21C C29U G48A, for which the yeast fitness was determined as 0.652.

As for U3C C33G C55U, the yeast fitness is no more than 0.5.

As for C4G C49G G67A, the yeast fitness is no more than 0.5.

On to U26A C31U, for which the yeast fitness amounted to 0.999.

With U19C A36C G58C, the yeast fitness was no more than 0.5.

For C22G A57C, the yeast fitness came out at 0.684.

U2C C5G C46U G58A: the yeast fitness amounted to 0.611.

As to U47C A65U, the yeast fitness amounted to 0.998.

For A14U C30A U32C, the yeast fitness was no more than 0.5.

As to G12C G18A, the yeast fitness worked out at 0.823.

In the case of A15G A21C C24G A40U C49U, the yeast fitness is no more than 0.5.

As for C30U A40G C55U U64C, the yeast fitness was 0.646.

For the variant U26A A65U G67A, the yeast fitness turned out to be 0.62.

As for C5U A37G A45C C61G A70U, the yeast fitness was no more than 0.5.

U35G A45G: the yeast fitness is 0.669.

For the variant G41A C49G A65G, the yeast fitness came to 0.546.

For the variant G6C C31A, the yeast fitness came to 0.808.

Consider C27G C31U C49G G58C, for which the yeast fitness is no more than 0.5.

As to U16G C46A, the yeast fitness was found to be 0.754.

As to U8C A42U U53A, the yeast fitness was no more than 0.5.

Regarding A42C C66G, the yeast fitness was determined as 0.684.

Consider C5A G44C G48A G51A, for which the yeast fitness is 0.609.

C46U G67A: the yeast fitness worked out at 0.986.

As for G48A C60U, the yeast fitness was 0.847.

Regarding C11U C33G C46A C61A, the yeast fitness was no more than 0.5.

A15C C46G G50C C61A: the yeast fitness stood at 0.636.

With A15C G44A G67A, the yeast fitness was no more than 0.5.

Regarding G25A G58C, the yeast fitness was found to be 0.901.

As for A21U C24G C29G C49U, the yeast fitness was no more than 0.5.

Consider G25C C46A G50C, for which the yeast fitness is 0.618.

In the case of G6C U8C A20G G50A A57U, the yeast fitness was no more than 0.5.

For C30U C34G C46U C55U G67C, the yeast fitness is no more than 0.5.

For the variant U3G C31G, the yeast fitness worked out at 0.874.

Consider C11U G48C A65G, for which the yeast fitness is 0.714.

Turning to C4U C27G A45C G58A C62G, the yeast fitness is no more than 0.5.

Regarding U7G A43C, the yeast fitness was found to be 0.969.

Take C34U A36G C49U C55G A57U G67A: the yeast fitness was no more than 0.5.

For U16C U35C G44C, the yeast fitness is no more than 0.5.

Consider G9C U32C A36G A70U, for which the yeast fitness was no more than 0.5.

In the case of G12A U32G C33U A45U C55U, the yeast fitness was no more than 0.5.

As for G23A C27U C29U G39A G58A A65C, the yeast fitness is no more than 0.5.

C4G C22U G50C: the yeast fitness was no more than 0.5.

G25A A45G G48A G50C A69C: the yeast fitness was no more than 0.5.

Turning to C11A G17U A20G C31A, the yeast fitness was no more than 0.5.

As to C24A U32C C33U U54C, the yeast fitness was found to be 0.602.

As for A40U A43G C60G, the yeast fitness was no more than 0.5.

As for A21G C29U G41C A69U, the yeast fitness stood at 0.63.

Consider U3A A14G A15G A20U A37G G41A, for which the yeast fitness was 0.525.

As to U7A C11U U47A, the yeast fitness was no more than 0.5.

Regarding U2A C11U G23C C27A A69U, the yeast fitness was no more than 0.5.

Regarding C4G U35G A43C U47C, the yeast fitness was no more than 0.5.

With G39C G44C C46U, the yeast fitness came to 0.588.

For C4U G12A G48C, the yeast fitness worked out at 0.648.

In the case of C22U G48A C55A G58C, the yeast fitness is no more than 0.5.

With A21G C29G U47G, the yeast fitness was no more than 0.5.

Regarding A43G C46G U53C G56C, the yeast fitness is no more than 0.5.

As for A15C A21G C22U A57U, the yeast fitness was no more than 0.5.

As for C11A G44A G48A, the yeast fitness was determined as 0.68.

Regarding C5U G25A G51C G56C A69U, the yeast fitness is no more than 0.5.

As for U7A C49A, the yeast fitness worked out at 0.634.

As for U7A G67C, the yeast fitness was 0.669.

On to U16C G17C C24U, for which the yeast fitness was found to be 0.559.

In the case of G9A A21U C66G, the yeast fitness is no more than 0.5.

As for C11U C34G U47G, the yeast fitness is no more than 0.5.

Turning to A20U C31G U32G, the yeast fitness came to 0.531.

On to U2A C11G C49A A70G, for which the yeast fitness was no more than 0.5.
